From ChEMBL document CHEMBL1158464, “Structure-activity relationships and cancer-cell selective toxicity of novel inhibitors of glioma-associated oncogene homologue 1 (Gli1) mediated transcription” (J Med Chem, 2009)
The source made the active and inactive calls. The rule behind the calls is not given here.

Assays:
HepG2 = test: Cytotoxicity against human HepG2 cells at 40 uM/well after 68 hrs by alamar blue assay; format: functional, cell-based
Method in brief: (§1)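 Cells plated in appropriate medium 24 h before compound. A 10 mM DMSO stock was diluted in EMEM to 160 µM (4×) and added in triplicate to a final 40 µM. Incubated 68 h at 37 °C, then Alamar Blue for 4 h at 37 °C. Fluorescence read at ex 510/em 590 nm. Viability taken relative to DMSO control wells.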

Raji = test: Cytotoxicity against human Raji cells at 40 uM/well after 68 hrs by alamar blue assay; format: functional, cell-based; method in brief: as §1
Zinc finger protein GLI2 = Zinc finger protein GLI2 (Homo sapiens, UniProt P10070); test: Inhibition of exogenously transfected human Gli2 delta-N-mediated transcriptional activity in mouse C3H10T1/2 cells after 24 hrs by luciferase reporter gene assay; format: cell-based; conditions: c3h 10t1/2
Method in brief: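 C3H10T1/2 reporter assay run as for hGli1, but with an amino-terminal repressor-domain-deleted hGli2 (ΔNhGli2) in place of hGli1, plus GliLuc-BS and pRL-TK via Fugene6. Compound or DMSO was given for 24 h at 37 °C. Read-out was dual luciferase firefly/Renilla in triplicate, with dose-response curve fitting.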

[1] = molecular target: T1, Zinc finger protein GLI1 (Homo sapiens) (UniProt P08151); test: Inhibition of exogenously transfected human Gli1-mediated transcriptional activity in mouse C3H10T1/2 cells at 20 uM after 24 hrs by luciferase reporter gene assay; format: cell-based; conditions: C3H 10T1/2
T1 sequence (whole entry): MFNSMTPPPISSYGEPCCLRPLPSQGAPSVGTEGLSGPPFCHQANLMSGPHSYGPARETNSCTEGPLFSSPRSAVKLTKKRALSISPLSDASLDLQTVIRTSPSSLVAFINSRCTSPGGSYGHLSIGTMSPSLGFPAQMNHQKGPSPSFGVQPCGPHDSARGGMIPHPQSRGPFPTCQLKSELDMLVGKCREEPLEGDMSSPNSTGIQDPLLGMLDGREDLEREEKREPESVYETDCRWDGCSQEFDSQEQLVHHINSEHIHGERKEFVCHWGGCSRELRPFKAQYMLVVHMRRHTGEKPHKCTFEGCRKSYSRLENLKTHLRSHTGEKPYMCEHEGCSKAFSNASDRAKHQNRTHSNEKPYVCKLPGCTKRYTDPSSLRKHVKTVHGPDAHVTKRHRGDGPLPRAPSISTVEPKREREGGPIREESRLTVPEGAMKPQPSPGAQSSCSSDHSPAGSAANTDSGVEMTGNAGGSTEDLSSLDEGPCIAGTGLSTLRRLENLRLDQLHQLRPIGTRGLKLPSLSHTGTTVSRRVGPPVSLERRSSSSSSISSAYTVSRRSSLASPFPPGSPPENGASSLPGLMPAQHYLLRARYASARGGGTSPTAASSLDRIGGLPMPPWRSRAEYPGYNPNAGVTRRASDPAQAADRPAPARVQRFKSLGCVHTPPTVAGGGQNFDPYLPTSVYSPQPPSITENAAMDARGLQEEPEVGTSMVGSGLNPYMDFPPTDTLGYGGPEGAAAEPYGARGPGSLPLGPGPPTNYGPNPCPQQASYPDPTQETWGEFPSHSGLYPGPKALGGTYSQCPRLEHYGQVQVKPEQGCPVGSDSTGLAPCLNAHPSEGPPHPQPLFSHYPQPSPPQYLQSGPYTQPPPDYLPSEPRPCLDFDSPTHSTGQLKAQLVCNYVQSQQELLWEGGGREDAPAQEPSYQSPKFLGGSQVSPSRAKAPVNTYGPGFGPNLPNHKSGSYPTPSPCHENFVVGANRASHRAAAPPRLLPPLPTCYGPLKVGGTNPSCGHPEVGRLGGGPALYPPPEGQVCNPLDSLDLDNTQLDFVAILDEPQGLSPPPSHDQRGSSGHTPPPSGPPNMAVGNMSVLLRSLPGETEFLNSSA
Method in brief: (§2)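 They were replated 18 h later, given compound or DMSO 6 h after plating, and exposed for 24 h at 37 °C, 5% CO2. Lysate was read by dual luciferase as firefly/Renilla, triplicate, DMSO = 0%. IC50 came from curve fitting.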

LN-229 = test: Cytotoxicity against human LN229 cells at 40 uM/well after 68 hrs by alamar blue assay; format: functional, cell-based; method in brief: as §1
MDA-MB-231 = test: Cytotoxicity against human MDA-MB-231 cells at 40 uM/well after 68 hrs by alamar blue assay; format: functional, cell-based; method in brief: as §1
BJ = test: Cytotoxicity against human TERT-immortalized human BJ cells at 40 uM/well after 68 hrs by alamar blue assay; format: cell-based; method in brief: as §1
SJRH30 = test: Cytotoxicity against human Rh30 cells at 40 uM/well after 68 hrs by alamar blue assay; format: functional, cell-based; method in brief: as §1
Daoy = test: Cytotoxicity against human DaOY cells at 40 uM/well after 68 hrs by alamar blue assay; format: functional, cell-based; method in brief: as §1
[2] = Stability in mouse C3H10T1/2 cells assessed as compound degradation at 40 uM after 24 hrs by LCMS analysis; format: ADME, cell-based; conditions: c3h 10t1/2, 24 h
DU-145 = test: Cytotoxicity against human DU145 cells at 40 uM/well after 68 hrs by alamar blue assay; format: functional, cell-based; method in brief: as §1
[3] = molecular target: T1, Zinc finger protein GLI1 (Homo sapiens); test: Inhibition of exogenously transfected human Gli1-mediated transcriptional activity in mouse C3H10T1/2 cells at 40 uM after 24 hrs by luciferase reporter gene assay; format: cell-based; conditions: C3H 10T1/2; method in brief: as §2
C3H 10T1/2 [4] = test: Inhibition of Photinus pyralis and Renilla luciferase expression exogenously transfected in mouse C3H10T1/2 cell lysate at 60 uM after 40 mins at room temperature by promega steady-glo luciferase assay; format: functional, cell-free
C3H 10T1/2 [5] = test: Inhibition of Renilla luciferase expression exogenously transfected in mouse C3H10T1/2 cell lysate at 20 uM after 40 mins at room temperature by promega steady-glo luciferase assay; format: functional, cell-free
C3H 10T1/2 [6] = test: Inhibition of Photinus pyralis luciferase expression exogenously transfected in mouse C3H10T1/2 cell lysate at 60 uM after 40 mins at room temperature by promega steady-glo luciferase assay; format: functional, cell-free
C3H 10T1/2 [7] = test: Inhibition of Renilla luciferase expression exogenously transfected in mouse C3H10T1/2 cell lysate at 40 uM after 40 mins at room temperature by promega steady-glo luciferase assay; format: functional, cell-free
C3H 10T1/2 [8] = test: Inhibition of human Gli1 protein expression exogenously transfected in mouse C3H10T1/2 cells at 40 uM by Western blot analysis; format: functional, cell-based
C3H 10T1/2 [9] = test: Inhibition of Renilla luciferase expression exogenously transfected in mouse C3H10T1/2 cell lysate at 60 uM after 40 mins at room temperature by promega steady-glo luciferase assay; format: functional, cell-free
C3H 10T1/2 [10] = test: Inhibition of Photinus pyralis luciferase expression exogenously transfected in mouse C3H10T1/2 cell lysate at 20 uM after 40 mins at room temperature by promega steady-glo luciferase assay; format: functional, cell-free
C3H 10T1/2 [11] = test: Inhibition of Photinus pyralis and Renilla luciferase expression exogenously transfected in mouse C3H10T1/2 cell lysate at 40 uM after 40 mins at room temperature by promega steady-glo luciferase assay; format: functional, cell-free
[12] = molecular target: T1, Zinc finger protein GLI1 (Homo sapiens); test: Inhibition of endogenously overexpressed Gli1-mediated transcriptional activity in human Rh30 cells at 10 uM after 24 hrs by luciferase reporter gene assay; format: cell-based
Method in brief: (§3)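 Human Rh30 rhabdomyosarcoma cells (endogenous Gli1, no exogenous Gli1) in RPMI-1640 with 10% FBS were transfected overnight with Fugene6, GliLuc-BS (500 ng/mL) and pRL-CMV (2.5 ng/mL). Cells were replated, given compound or DMSO 18 h later, and exposed for 24 h at 37 °C, 5% CO2. Read-out was dual luciferase firefly/Renilla, triplicate, DMSO = 0%.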

C3H 10T1/2 [13] = test: Inhibition of human Gli1 protein expression exogenously transfected in mouse C3H10T1/2 cells at 20 uM by Western blot analysis; format: functional, cell-based
C3H 10T1/2 [14] = test: Inhibition of Photinus pyralis luciferase expression exogenously transfected in mouse C3H10T1/2 cell lysate at 40 uM after 40 mins at room temperature by promega steady-glo luciferase assay; format: functional, cell-free
[15] = Cytotoxicity against mouse C3H10T1/2 cells; format: cell-based; conditions: c3h 10t1/2
[16] = molecular target: T1, Zinc finger protein GLI1 (Homo sapiens); test: Inhibition of endogenously overexpressed Gli1-mediated transcriptional activity in human Rh30 cells at 20 uM after 24 hrs by luciferase reporter gene assay; format: cell-based; method in brief: as §3
C3H 10T1/2 [17] = test: Inhibition of Photinus pyralis and Renilla luciferase expression exogenously transfected in mouse C3H10T1/2 cell lysate at 20 uM after 40 mins at room temperature by promega steady-glo luciferase assay; format: functional, cell-free
[18] = molecular target: T1, Zinc finger protein GLI1 (Homo sapiens); test: Inhibition of endogenously overexpressed Gli1-mediated transcriptional activity in human Rh30 cells at 40 uM after 24 hrs by luciferase reporter gene assay; format: cell-based; method in brief: as §3
C3H 10T1/2 [19] = test: Selectivity ratio of IC50 for exogenously transfected human Gli2 delta-N-mediated transcriptional activity in mouse C3H10T1/2 cells to IC50 for exogenously transfected human Gli1-mediated transcriptional activity in mouse C3H10T1/2 cells; format: cell-based
Method in brief: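 Ratio of IC50 values from dose-response curves of dual-luciferase Gli-reporter activity in C3H10T1/2 cells. Cells were transfected with ΔNhGli2 versus hGli1, plus GliLuc-BS and pRL-TK, and exposed to compound for 24 h at 37 °C. Triplicate data.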

Chain of Zinc finger protein GLI2 (P10070 whole entry, looked up): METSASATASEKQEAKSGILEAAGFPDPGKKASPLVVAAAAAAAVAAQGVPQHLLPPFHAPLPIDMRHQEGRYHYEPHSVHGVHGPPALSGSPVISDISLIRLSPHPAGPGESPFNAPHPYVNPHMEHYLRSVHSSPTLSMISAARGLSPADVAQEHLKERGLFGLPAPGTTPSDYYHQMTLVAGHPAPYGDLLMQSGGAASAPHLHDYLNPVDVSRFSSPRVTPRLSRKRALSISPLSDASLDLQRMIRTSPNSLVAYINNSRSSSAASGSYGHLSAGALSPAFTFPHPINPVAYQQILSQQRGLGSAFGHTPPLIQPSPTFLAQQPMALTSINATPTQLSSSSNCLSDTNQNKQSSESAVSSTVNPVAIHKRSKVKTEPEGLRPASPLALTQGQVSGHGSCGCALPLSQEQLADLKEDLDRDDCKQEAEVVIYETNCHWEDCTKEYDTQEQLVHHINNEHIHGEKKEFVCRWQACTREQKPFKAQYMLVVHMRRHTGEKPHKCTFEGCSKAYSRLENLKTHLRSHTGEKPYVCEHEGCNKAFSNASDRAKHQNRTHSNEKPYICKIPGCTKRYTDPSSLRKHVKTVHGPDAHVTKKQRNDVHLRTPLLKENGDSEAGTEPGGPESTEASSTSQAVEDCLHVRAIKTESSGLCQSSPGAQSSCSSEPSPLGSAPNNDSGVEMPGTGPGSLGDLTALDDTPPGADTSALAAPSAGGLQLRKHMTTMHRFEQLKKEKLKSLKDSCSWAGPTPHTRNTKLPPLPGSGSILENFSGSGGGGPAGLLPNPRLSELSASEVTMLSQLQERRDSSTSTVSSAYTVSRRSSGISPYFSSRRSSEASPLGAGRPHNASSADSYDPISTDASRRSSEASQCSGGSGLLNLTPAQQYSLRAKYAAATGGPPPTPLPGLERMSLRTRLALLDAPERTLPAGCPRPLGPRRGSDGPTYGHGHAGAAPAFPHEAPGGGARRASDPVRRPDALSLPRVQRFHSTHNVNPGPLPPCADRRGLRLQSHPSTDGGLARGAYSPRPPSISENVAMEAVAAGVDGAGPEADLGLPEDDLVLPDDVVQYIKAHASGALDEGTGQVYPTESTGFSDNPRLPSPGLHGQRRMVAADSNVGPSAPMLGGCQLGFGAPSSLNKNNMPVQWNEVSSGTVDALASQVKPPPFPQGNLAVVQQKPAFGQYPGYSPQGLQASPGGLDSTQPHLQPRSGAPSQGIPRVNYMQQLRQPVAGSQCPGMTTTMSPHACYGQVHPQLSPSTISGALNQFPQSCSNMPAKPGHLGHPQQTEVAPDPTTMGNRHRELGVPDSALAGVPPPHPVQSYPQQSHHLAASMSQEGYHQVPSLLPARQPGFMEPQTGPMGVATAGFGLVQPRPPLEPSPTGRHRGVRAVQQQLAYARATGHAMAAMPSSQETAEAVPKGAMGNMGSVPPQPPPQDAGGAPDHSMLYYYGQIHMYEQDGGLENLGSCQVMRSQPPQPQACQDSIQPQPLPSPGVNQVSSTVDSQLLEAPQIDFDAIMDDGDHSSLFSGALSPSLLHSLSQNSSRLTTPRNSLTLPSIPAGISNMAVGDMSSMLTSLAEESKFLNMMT

Row | Structure (SMILES) | IC50 (Zinc finger protein GLI2) [µM] | inhibition [1] | Stability [2] | inhibition [3] | Activity (HepG2) | Activity (Raji) | Activity (LN-229) | Activity (MDA-MB-231) | Activity (BJ) | Activity (SJRH30) | Activity (Daoy) | Activity (DU-145) | inhibition (C3H 10T1/2 [4]) | inhibition (C3H 10T1/2 [5]) | inhibition (C3H 10T1/2 [6]) | inhibition (C3H 10T1/2 [7]) | inhibition (C3H 10T1/2 [8]) | inhibition (C3H 10T1/2 [9]) | inhibition (C3H 10T1/2 [10]) | inhibition (C3H 10T1/2 [11]) | other results
1 | C[C@H](C(=O)N(CCc1ccc(O)cc1)CCc1ccc(O)cc1)c1cccc(C(=O)c2ccccc2)c1 | 20.5 | Active | Stable | Active | inactive | Active | inactive | Active | Non-toxic | Active | Active | Active | – | – | – | – | – | – | – | – | –
2 | O=C(Cc1c[nH]c2ccc(OCc3ccccc3)cc12)NCCc1ccc(O)cc1 | – | Active | – | Active | inactive | Active | inactive | Active | Non-toxic | Active | Active | Active | – | – | – | – | – | – | – | – | Activity [15]: Toxic
3 | COc1ccc(COC[C@@H](C)c2cccc(C(=O)c3ccccc3)c2)cc1 | – | inactive | – | inactive | inactive | Active | inactive | Active | Non-toxic | Active | Active | Active | – | – | – | – | – | – | – | – | –
4 | C[C@H](C(=O)Nc1ccc(O)cc1)c1cccc(C(=O)c2ccccc2)c1 | – | Active | – | Active | inactive | Active | inactive | Active | Non-toxic | Active | Active | Active | – | – | – | – | – | – | – | – | –

Continued, in another order:

Row | IC50 (Zinc finger protein GLI2) [µM] | inhibition [1] | Stability [2] | inhibition [3] | Structure (SMILES) | Activity (HepG2) | Activity (Raji) | Activity (LN-229) | Activity (MDA-MB-231) | Activity (BJ) | Activity (SJRH30) | Activity (Daoy) | Activity (DU-145) | inhibition (C3H 10T1/2 [4]) | inhibition (C3H 10T1/2 [5]) | inhibition (C3H 10T1/2 [6]) | inhibition (C3H 10T1/2 [7]) | inhibition (C3H 10T1/2 [8]) | inhibition (C3H 10T1/2 [9]) | inhibition (C3H 10T1/2 [10]) | inhibition (C3H 10T1/2 [11]) | other results
5 | 35.2 | Active | Stable | Active | C[C@H](C(=O)NCCc1ccc(O)cc1)c1cccc(C(=O)c2ccccc2)c1 | inactive | Active | inactive | Active | Non-toxic | Active | Active | Active | inactive | inactive | inactive | inactive | inactive | inactive | inactive | inactive | inhibition [12]: Active; inhibition (C3H 10T1/2 [13]): inactive; inhibition (C3H 10T1/2 [14]): inactive; Activity [15]: Non-toxic; inhibition [16]: Active; inhibition (C3H 10T1/2 [17]): inactive; inhibition [18]: Active
6 | 23.9 | Active | Stable | Active | CCCN(CCc1ccc(O)cc1)C(=O)[C@@H](C)c1cccc(C(=O)c2ccccc2)c1 | inactive | Active | inactive | Active | Non-toxic | Active | Active | Active | inactive | inactive | inactive | inactive | inactive | inactive | inactive | inactive | inhibition [12]: Active; inhibition (C3H 10T1/2 [13]): inactive; inhibition (C3H 10T1/2 [14]): inactive; inhibition [16]: Active; inhibition (C3H 10T1/2 [17]): inactive; fold change (FC) (C3H 10T1/2 [19]): 3; inhibition [18]: Active
